Tested on in one series: not listed separately
Put plainly: Selectivity index, ratio of CC50 for human P3HR1 cells to EC50 for EBV infected in human P3HR1 cells. More on the design: species or system P3HR-1.
Conditions: not given
The method in brief: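 CC50: P3HR-1 cells treated or untreated with compounds, viability counted by Trypan blue exclusion under light microscope 2 days post-treatment, relative to nondrug-treated controls, CC50 from dose-response curves. EC50: TPA (20 ng/mL)/sodium butyrate (0.3 mM)-induced P3HR-1 cells, compounds added 3 h later, EBV EBNA1 DNA quantified by real-time PCR at 48 h. Ratio CC50/EC50.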
As for `COc1cc([C@H]2O[C@@H](c3cc(OC)c(OC)c(OC)c3)[C@H](C)[C@@H]2C)cc(O)c1OC`, the “Ratio CC50/EC50” value stood at 1.9.

For the compound `COc1ccc([C@H](O)[C@@H](C)Oc2ccc([C@H]3O[C@H](c4ccc5c(c4)OCO5)[C@H](C)[C@H]3C)cc2OC)cc1OC` [SAUCERNEOL D], the “Ratio CC50/EC50” value worked out at 41.1.

In the case of `COc1cc([C@H]2O[C@@H](c3cc(OC)c(OC)c(OC)c3)[C@H](C)[C@H]2C)cc(OC)c1OC` [EPIGRANDISIN], the “Ratio CC50/EC50” value is greater than 8.

In the case of `COc1ccc([C@@H](O)[C@@H](C)Oc2ccc([C@H]3O[C@@]4(c5ccc(O[C@H](C)[C@H](O)c6ccc(OC)c(OC)c6)c(OC)c5)O[C@@]4(C)[C@H]3C)cc2OC)cc1OC` (relative stereo), the “Ratio CC50/EC50” value came out at 4.4.

On to `C=CCc1cc(OC)c(O[C@H](C)C(=O)c2cc(OC)c(OC)c(OC)c2)c(OC)c1`, for which the “Ratio CC50/EC50” value is greater than 9.1.

Consider `COc1ccc([C@@H](O)[C@@H](C)Oc2ccc([C@H]3O[C@H](c4ccc(OC)c(OC)c4)[C@H](C)[C@H]3C)cc2OC)cc1OC`, for which the “Ratio CC50/EC50” value is on record as 65.

For `COc1cc([C@H]2O[C@@H](c3cc(OC)c4c(c3)OCO4)[C@H](C)[C@@H]2C)cc(OC)c1OC`, the “Ratio CC50/EC50” value is reported as 2.

With `COc1cc([C@@H](O)[C@@H](C)Oc2ccc([C@H]3O[C@H](c4ccc(O[C@H](C)[C@H](O)c5ccc(OC)c(OC)c5)c(OC)c4)[C@H](C)[C@H]3C)cc2OC)ccc1O`, the “Ratio CC50/EC50” value was 9.2.

With `C/C=C/c1ccc(O[C@H](C)[C@H](O)c2ccc(O)c(OC)c2)c(OC)c1`, the “Ratio CC50/EC50” value is recorded as 2.6.

On to `COc1cc([C@@H](OC(C)=O)[C@@H](C)Oc2c(OC)cc(/C=C/CO)cc2OC)cc(OC)c1OC`, for which the “Ratio CC50/EC50” value is given as greater than 4.2.

For the compound `COc1ccc([C@H]2O[C@@H](c3cc(OC)c(OC)c(OC)c3)[C@H](C)[C@@H]2C)cc1OC`, the “Ratio CC50/EC50” value stood at 2.5.

In the case of `COc1cc([C@@H](O)[C@@H](C)Oc2ccc([C@H]3O[C@H](c4ccc(O[C@H](C)[C@H](O)c5ccc6c(c5)OCO6)c(OC)c4)[C@H](C)[C@H]3C)cc2OC)ccc1O` [4-O-DEMETHYLMANASSANTIN B], the “Ratio CC50/EC50” value was 20.2.

Turning to `C/C=C/c1cc(OC)c(O[C@@H](C)[C@@H](O)c2cc(OC)c(OC)c(OC)c2)c(OC)c1`, the “Ratio CC50/EC50” value is reported as 3.2.

The next series concerns Human gammaherpesvirus 4. Put plainly: Antiviral activity against EBV infected in human P3HR1 cells assessed as inhibition of lytic viral DNA replication after 48 hrs by RT-PCR analysis. Type of series: functional, organism-based. The settings on record: human gammaherpesvirus 4, P3HR-1, 48 h. The method in brief: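 P3HR-1 Burkitt lymphoma cells latently carrying EBV, grown in RPMI 1640 with 10% FBS, induced to lytic replication with TPA 20 ng/mL plus sodium butyrate 0.3 mM. Compounds added 3 h later across a concentration range. At 48 h post-induction, total cellular DNA purified, EBV genome copies quantified by SYBR green real-time PCR for EBNA1. Noninduced background subtracted, normalised to untreated induced cells, EC50 from dose-response curve.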
As usually defined, the EC50 is the midpoint of the concentration-response curve. In the case of `COc1cc([C@H]2O[C@@H](c3cc(OC)c(OC)c(OC)c3)[C@H](C)[C@@H]2C)cc(O)c1OC`, the EC50 was determined as 16.7 µM.

Turning to `COc1ccc([C@H](O)[C@@H](C)Oc2ccc([C@H]3O[C@H](c4ccc5c(c4)OCO5)[C@H](C)[C@H]3C)cc2OC)cc1OC` [SAUCERNEOL D], the EC50 turned out to be 1.09 µM.

As to `COc1cc([C@H]2O[C@@H](c3cc(OC)c(OC)c(OC)c3)[C@H](C)[C@H]2C)cc(OC)c1OC` [EPIGRANDISIN], the 50% effective concentration (EC50) was found to be 25 µM.

For `COc1ccc([C@@H](O)[C@@H](C)Oc2ccc([C@H]3O[C@@]4(c5ccc(O[C@H](C)[C@H](O)c6ccc(OC)c(OC)c6)c(OC)c5)O[C@@]4(C)[C@H]3C)cc2OC)cc1OC` (relative stereo), the concentration for a half-maximal effect (EC50) was determined as 14.5 µM.

Consider `C=CCc1cc(OC)c(O[C@H](C)C(=O)c2cc(OC)c(OC)c(OC)c2)c(OC)c1`, for which the EC50 amounted to 21.9 µM.

On to `COc1ccc([C@@H](O)[C@@H](C)Oc2ccc([C@H]3O[C@H](c4ccc(OC)c(OC)c4)[C@H](C)[C@H]3C)cc2OC)cc1OC`, for which the half-maximal effective concentration (EC50) turned out to be 1.7 µM.

Turning to `COc1cc([C@H]2O[C@@H](c3cc(OC)c4c(c3)OCO4)[C@H](C)[C@@H]2C)cc(OC)c1OC`, the 50% effective concentration (EC50) was found to be 27.3 µM.

Turning to `COc1cc([C@@H](O)[C@@H](C)Oc2ccc([C@H]3O[C@H](c4ccc(O[C@H](C)[C@H](O)c5ccc(OC)c(OC)c5)c(OC)c4)[C@H](C)[C@H]3C)cc2OC)ccc1O`, the EC50 turned out to be 7.55 µM.

Regarding `C/C=C/c1ccc(O[C@H](C)[C@H](O)c2ccc(O)c(OC)c2)c(OC)c1`, the EC50 stood at 23.8 µM.

Take `COc1cc([C@@H](OC(C)=O)[C@@H](C)Oc2c(OC)cc(/C=C/CO)cc2OC)cc(OC)c1OC`: the EC50 turned out to be 44.3 µM.

As for `COc1ccc([C@H]2O[C@@H](c3cc(OC)c(OC)c(OC)c3)[C@H](C)[C@@H]2C)cc1OC`, the EC50 is 67.9 µM.

Consider `COc1cc([C@@H](O)[C@@H](C)Oc2ccc([C@H]3O[C@H](c4ccc(O[C@H](C)[C@H](O)c5ccc6c(c5)OCO6)c(OC)c4)[C@H](C)[C@H]3C)cc2OC)ccc1O` [4-O-DEMETHYLMANASSANTIN B], for which the EC50 was found to be 3.52 µM.

In the case of `C/C=C/c1cc(OC)c(O[C@@H](C)[C@@H](O)c2cc(OC)c(OC)c(OC)c2)c(OC)c1`, the EC50 stood at 24 µM.

Tested on in a further series: not listed separately
Nature of the series: Cytotoxicity against human P3HR1 cells assessed as cell viability after 2 days by trypan blue staining-based light microscopy. Set-up: species or system P3HR-1.
Conditions: not given
The term CC50 denotes the concentration that lowers cell viability or growth by half. For the compound `COc1cc([C@H]2O[C@@H](c3cc(OC)c(OC)c(OC)c3)[C@H](C)[C@@H]2C)cc(O)c1OC`, the half-maximal cytotoxic concentration (CC50) at 48 h is 32 µM.

On to `COc1ccc([C@H](O)[C@@H](C)Oc2ccc([C@H]3O[C@H](c4ccc5c(c4)OCO5)[C@H](C)[C@H]3C)cc2OC)cc1OC` [SAUCERNEOL D], for which the CC50 at 48 h was 45 µM.

With `COc1cc([C@H]2O[C@@H](c3cc(OC)c(OC)c(OC)c3)[C@H](C)[C@H]2C)cc(OC)c1OC` [EPIGRANDISIN], the 50% cytotoxic concentration (CC50) at 48 h is greater than 200 µM.

Turning to `COc1ccc([C@@H](O)[C@@H](C)Oc2ccc([C@H]3O[C@@]4(c5ccc(O[C@H](C)[C@H](O)c6ccc(OC)c(OC)c6)c(OC)c5)O[C@@]4(C)[C@H]3C)cc2OC)cc1OC` (relative stereo), the CC50 at 48 h was 64.8 µM.

For `C=CCc1cc(OC)c(O[C@H](C)C(=O)c2cc(OC)c(OC)c(OC)c2)c(OC)c1`, the CC50 at 48 h is greater than 200 µM.

Turning to `COc1ccc([C@@H](O)[C@@H](C)Oc2ccc([C@H]3O[C@H](c4ccc(OC)c(OC)c4)[C@H](C)[C@H]3C)cc2OC)cc1OC`, the CC50 at 48 h is 110 µM.

For the compound `COc1cc([C@H]2O[C@@H](c3cc(OC)c4c(c3)OCO4)[C@H](C)[C@@H]2C)cc(OC)c1OC`, the cytotoxic concentration (CC50) at 48 h is 55 µM.

For the compound `COc1cc([C@@H](O)[C@@H](C)Oc2ccc([C@H]3O[C@H](c4ccc(O[C@H](C)[C@H](O)c5ccc(OC)c(OC)c5)c(OC)c4)[C@H](C)[C@H]3C)cc2OC)ccc1O`, the CC50 at 48 h stood at 69.5 µM.

For the compound `C/C=C/c1ccc(O[C@H](C)[C@H](O)c2ccc(O)c(OC)c2)c(OC)c1`, the CC50 at 48 h was 61.3 µM.

On to `COc1cc([C@@H](OC(C)=O)[C@@H](C)Oc2c(OC)cc(/C=C/CO)cc2OC)cc(OC)c1OC`, for which the half-maximal cytotoxic concentration (CC50) at 48 h was greater than 200 µM.

As to `COc1ccc([C@H]2O[C@@H](c3cc(OC)c(OC)c(OC)c3)[C@H](C)[C@@H]2C)cc1OC`, the CC50 at 48 h came to 172 µM.

Regarding `COc1cc([C@@H](O)[C@@H](C)Oc2ccc([C@H]3O[C@H](c4ccc(O[C@H](C)[C@H](O)c5ccc6c(c5)OCO6)c(OC)c4)[C@H](C)[C@H]3C)cc2OC)ccc1O` [4-O-DEMETHYLMANASSANTIN B], the CC50 at 48 h was 70.8 µM.

Take `C/C=C/c1cc(OC)c(O[C@@H](C)[C@@H](O)c2cc(OC)c(OC)c(OC)c2)c(OC)c1`: the cytotoxic concentration (CC50) at 48 h amounted to 77.3 µM.

The values above are taken from ChEMBL document CHEMBL3102732, “Potential antiviral lignans from the roots of Saururus chinensis with activity against Epstein-Barr virus lytic replication” (J Nat Prod, 2014).
